Bioassay records: PubChem, Broad Institute
ERp5 inh = inhibitors of human ERp5 | Q15084 | ERp5 insulin aggregation, absorbance 650 nm, 90 min | inhibition, % at 9.99 µM | 350,000 tested, 0.05% active;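 active = mean replicate inhibition above about 25%, with every replicate also reaching it, limit read from the data, passing the limit was not always enough; inconclusive = only one of those two criteria met; inactive = neither criterion met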
Target sequence (Q15084 whole entry, looked up): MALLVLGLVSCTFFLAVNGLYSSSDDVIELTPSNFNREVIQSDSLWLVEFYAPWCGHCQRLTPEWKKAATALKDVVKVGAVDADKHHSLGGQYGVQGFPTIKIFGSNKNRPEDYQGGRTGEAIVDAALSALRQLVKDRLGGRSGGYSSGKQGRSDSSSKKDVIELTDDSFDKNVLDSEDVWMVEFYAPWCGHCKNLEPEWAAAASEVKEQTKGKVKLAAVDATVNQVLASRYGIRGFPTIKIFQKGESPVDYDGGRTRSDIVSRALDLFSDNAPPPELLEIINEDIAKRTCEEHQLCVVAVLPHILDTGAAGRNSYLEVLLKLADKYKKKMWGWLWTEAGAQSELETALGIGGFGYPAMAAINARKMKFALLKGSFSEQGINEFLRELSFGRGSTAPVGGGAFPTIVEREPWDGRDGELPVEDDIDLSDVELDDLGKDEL
Cneo AK release = causes C. neoformans cell lysis | adenylate kinase release luminescence, 4 h; normalised: neutral wells 0, clomiphene wells 100 | lysis activity, % at 15 µM | 360,000 tested, 0.2% active;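 active = mean lysis activity across replicates of at least 80%, whatever share of replicates individually reach that level; inactive = mean lysis activity below 80%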
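Test system: log-phase Cryptococcus neoformans yeast cells. Input: 5 × 10^6 yeast cells/mL. Medium: fresh YPD growth medium. Doses: single dose. Incubation: static 4 h at 37 °C with compound, 1 h detection. Measured by: luminescent adenylate kinase detection reagent. Read-out: signal increase indicating cell lysis. Benchmarks: Clomiphene.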
F508del corr = CFTR F508del correction in bronchial cells; activity (quench increase), % at 7.58 µM; 350,000 tested, 0.36% active; AID 720511; CFBE cells, YFP halide quenching; stimulated with forskolin plus potentiator P3; % fluorescence drop versus neutral controls;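 active = mean added fluorescence quench of at least 8% versus neutral control, with both replicates also reaching 8%; inconclusive = only one of the mean or replicate conditions met; inactive = mean below 8% and not both replicates reaching 8%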;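 note: cells transiently co-express mutant CFTR-F508del with the halide-sensitive YFP; corrector assay measuring rescue of mutant channel to the surface after 24 h compound exposure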
DENV2 CPE = inhibitors of DENV2 cytopathic effect. DENV2-infected cells, cytopathic effect rescue, plate reader. CPE inhibition, % at 9.99 µM. 350,000 tested, 1.7% active. AID 651640; in the data active = CPE inhibition above about 20%, passing the limit was not always enough; inconclusive = no clear call, values can overlap the other calls; tested in BHK-21 cells
Statin myotox sup = suppressors of simvastatin-induced myotoxicity in C2C12 myotubes; ATP luminescence, 48 h; scaled: DMSO 0, geranylgeraniol control 100; 330,000 tested, 0.78% active; rescue of ATP level, % at 7.49 µM;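 active = mean ATP rescue above about 67%, or every replicate alone reaching that limit, limit read from the data, passing the limit was not always enough; inconclusive = no clear call, values can overlap the other calls; inactive = mean under the limit and some replicate under it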;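 note: myotubes were challenged with 10 µM simvastatin during compound exposure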
PDI inh = blocks human protein disulfide isomerase activity; inhibition, % at 10 µM; 350,000 tested, 0.052% active; PDI insulin aggregation turbidity, A650, 90 min;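 active = mean inhibition across replicates of 30% or more, whatever share of single replicates reach that level; inconclusive = mean inhibition below 30% while every single replicate reaches 30%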
Each line names hits and unclear results; the compound was inactive in the other large screens. Only some compounds are listed: those with a hit (about 2.3% of all), similar ones and a draw of the others.

Nc1nc(CSc2nnnn2-c2ccccc2)nc(N2CCCc3ccccc32)n1	Statin myotox sup 115 (no result: ERp5 inh, F508del corr, DENV2 CPE)
Cn1nc(CC#N)c2c(=N)n(N)cnc21	none
CCC1(C)Cc2c(sc3[nH]c(=S)[nH]c(=S)c23)CO1 (stereo not drawn)	none
CN1C[C@@H]2[C@@H]3C(=O)N(Cc4ccccc4)C(=O)[C@@H]3[C@](C)(C1=O)N2C(=O)c1ccc(C(C)(C)C)cc1	DENV2 CPE 54
O=C(NCC1CCCCC1)[C@@H]1[C@@H](CO)[C@@H]2Cn3c(ccc(C4=CCCCC4)c3=O)[C@H]1N2	none (no result: PDI inh)
C[C@@H]1CN([C@@H](C)CO)C(=O)c2cc(NC(=O)NC3CCCCC3)ccc2O[C@H]1CN(C)S(=O)(=O)c1cn(C)cn1	none (no result: PDI inh)
O=C(C[C@H]1CC[C@H](NC(=O)C2CCOCC2)[C@@H](CO)O1)NCC1CC1	DENV2 CPE 34 (no result: Cneo AK release, Statin myotox sup, PDI inh)
Cc1ccccc1-c1ccc([C@H]2[C@H](CO)N3C(=O)CN(C(=O)NC4CCCC4)C[C@@H]23)cc1	none (no result: Cneo AK release, Statin myotox sup, PDI inh)
C[C@H](CO)N1C[C@H](C)[C@@H](CN(C)Cc2ccccc2)OCCCC[C@H](C)Oc2ccc(NC(=O)NC3CCCCC3)cc2C1=O	none (no result: Statin myotox sup, PDI inh)
O=C(NCC[C@@H]1CC[C@@H](NS(=O)(=O)c2ccc(F)cc2)[C@H](CO)O1)c1ccccc1F	none (no result: Cneo AK release, Statin myotox sup, PDI inh)
C[C@@H]1CN([C@@H](C)CO)C(=O)Cc2cc(NC(=O)Cc3cn(C)c4ccccc34)ccc2O[C@H]1CN(C)Cc1ccc(C(F)(F)F)cc1	Statin myotox sup 104.1 (no result: PDI inh)
N#CC1=C(N)OC2=C(CCc3ccccc32)C1c1ccccc1Cl (stereo not drawn)	F508del corr 10
Nc1ccc(CC(N)c2csc(Nc3cc(Oc4ccccc4)ncn3)n2)cc1 (stereo not drawn)	DENV2 CPE 46
CCOC(=O)CC(=O)Nc1cc(Cl)ccc1O	Statin myotox sup 84 (no result: ERp5 inh, F508del corr, DENV2 CPE)
O=C(C[C@H]1C=C[C@H](NC(=O)Cc2ccccn2)[C@@H](CO)O1)NCCc1ccncc1	DENV2 CPE 23 (no result: PDI inh)
OC[C@@H]1[C@H](c2ccc(-c3ccc(F)cc3)cc2)[C@@H]2CN(Cc3ccccn3)CCCCN12	none (no result: Statin myotox sup, PDI inh)
O=C1NC[C@H](Cc2ccccc2)N(CC2CCN(CCCCc3ccccc3)CC2)C1=O	DENV2 CPE 35.2
Cc1ccc(S(=O)(=O)N(C)C[C@@H]2Oc3ccc(NC(=O)CCN4CCOCC4)cc3C(=O)N([C@H](C)CO)C[C@H]2C)cc1	none (no result: PDI inh)
CN(C)CCCNC(=O)[C@H]1[C@H](CO)[C@H]2Cn3c(ccc(-c4cccc(F)c4)c3=O)[C@@H]1N2C	none (no result: PDI inh)
O=C1NC[C@H](CCCCN2CCN(CCc3ccccc3)C(=O)C2=O)N(CCc2ccc(O)cc2)C1=O	none (no result: Cneo AK release, Statin myotox sup, PDI inh)
COC(=O)[C@@]1(Cc2ccccc2CN=[N+]=[N-])COC(c2ccc(OCCCO)cc2)=N1	DENV2 CPE 26.7 (no result: Statin myotox sup, PDI inh)
COc1ccc(-c2cnc3c(c2)C(=O)N([C@@H](C)CO)C[C@H](C)[C@@H](CN(C)S(C)(=O)=O)O3)cc1	Cneo AK release 81 (no result: PDI inh)
COc1ccc(NC(=O)Nc2ccc3c(c2)CC(=O)N([C@H](C)CO)C[C@@H](C)[C@H](CN(C)S(=O)(=O)c2cn(C)cn2)O3)cc1	DENV2 CPE 75 (no result: PDI inh)
C[C@@H]1CCCCO[C@H](CN(C)Cc2ccncc2)[C@H](C)CN([C@@H](C)CO)C(=O)c2cc(NC(=O)Nc3ccccc3)ccc2O1	none (no result: Statin myotox sup, PDI inh)
C[C@H](CO)N1C[C@H](C)[C@H](CN(C)Cc2ccccc2)OCCCC[C@H](C)Oc2ccc(NC(=O)NC3CCCCC3)cc2C1=O	DENV2 CPE 29.2 (no result: Statin myotox sup, PDI inh)
COc1ccc(NC(=O)N(C)C[C@@H]2Oc3ccc(NC(=O)Nc4ccccc4)cc3C(=O)N([C@H](C)CO)C[C@@H]2C)cc1	none (no result: PDI inh)
COc1ccc(-c2cnc3c(c2)C(=O)N([C@@H](C)CO)C[C@H](C)[C@H](CN(C)S(C)(=O)=O)O3)cc1	none (no result: PDI inh)
COc1ccc2c3c(n(C)c2c1)[C@H](CO)N(Cc1ccc(F)cc1)CC31CN(CC2CC2)C1	none (no result: Cneo AK release, Statin myotox sup, PDI inh)
O=C(CN1C(=O)NC2(CCCCCCC2)C1=O)Nc1ccc(Br)cc1	F508del corr 9.1 (no result: Cneo AK release)
C[C@@H]1CN([C@H](C)CO)C(=O)c2cc(N(C)C)ccc2O[C@@H]1CN(C)Cc1ccncc1	none (no result: PDI inh)
Cc1cc(C(=O)COC(=O)c2cccc(S(=O)(=O)N(C)C)c2)c(C)n1CC1CCCO1 (stereo not drawn)	none
CCCC(=O)N1CCC2(CC1)CN(C(=O)Nc1ccc(F)cc1)[C@@H](CO)c1c2c2ccc(OC)cc2n1C	none (no result: ERp5 inh, Cneo AK release, Statin myotox sup, PDI inh)
C[C@H](CO)N1C[C@H](C)[C@@H](CN(C)C(=O)Nc2cccc3ccccc23)OCCCC[C@H](C)Oc2ccc(NS(=O)(=O)c3ccc(F)cc3)cc2C1=O	DENV2 CPE 39 (no result: Statin myotox sup, PDI inh)
CCN(CC)C(=O)C1=C(C)N(CCCN2CCCC2=O)C(=O)C(CC(=O)NCC2CCCCC2)C1 (stereo not drawn)	DENV2 CPE 74.4
O=C(Nc1ccncc1)C1CCN(S(=O)(=O)c2cccc(C(F)(F)F)c2)CC1	ERp5 inh 27
CCCOc1ccc(C(=O)NC(=S)N2CCN(c3cc4c(cc3F)c(=O)c(C(=O)O)cn4CC)CC2)cc1	DENV2 CPE 53
O=C(C[C@@H]1CC[C@H](NS(=O)(=O)c2ccc(F)cc2)[C@H](CO)O1)NCCN1CCCCC1	none (no result: ERp5 inh, Cneo AK release, DENV2 CPE, PDI inh)
COc1ccc(S(=O)(=O)N(C)C[C@H]2Oc3ccc(NC(=O)CCCN(C)C)cc3CC(=O)N([C@H](C)CO)C[C@H]2C)cc1	DENV2 CPE 29 (no result: Cneo AK release, Statin myotox sup, PDI inh)
COc1ccc(S(=O)(=O)Nc2ccc3c(c2)CC(=O)N([C@@H](C)CO)C[C@H](C)[C@H](CN(C)C(=O)Nc2c(C)noc2C)O3)cc1	none (no result: PDI inh)
CCCN1C[C@H](C)[C@@H](OC)CN(C)C(=O)c2ccc(NC(=O)Nc3c(C)noc3C)cc2OC[C@H]1C	DENV2 CPE 21 (no result: PDI inh)
COc1ccc([C@H]2C[C@H](O)[C@@H](n3cc(COC(=O)c4ccccc4)nn3)CN2CC2CCCCC2)cc1	DENV2 CPE 20
CCc1c(-c2ccccc2)ncn1Cc1cccc(-c2ccccc2)c1	none (no result: Cneo AK release, Statin myotox sup, PDI inh)
COC/C=C/C1=CC2=CC(=O)C(C)(OC(=O)c3cnc4ccccc4n3)C(=O)C2=CN1CCOC (stereo not drawn)	none
O=C(CCn1c(SCC(=O)NCc2ccco2)nc2ccccc2c1=O)NCCc1ccccc1	Statin myotox sup 102.3 (no result: ERp5 inh, F508del corr, DENV2 CPE)
CCOc1[nH]n(-c2ccccc2)c(=O)c1C=Nc1ccc(Cl)cc1	Statin myotox sup 120 (no result: ERp5 inh, F508del corr, DENV2 CPE)
CS(=O)(=O)Nc1ccc2c(c1)[C@H]1C[C@H](CC(=O)O)O[C@H](CO)[C@H]1O2	none (no result: Cneo AK release, Statin myotox sup, PDI inh)
Cc1cc(C(=O)CCC(=O)NC(C)c2ccc(S(N)(=O)=O)cc2)c(C)s1 (stereo not drawn)	F508del corr 8.8
COc1ccc(CC(=O)OCC(=O)NCc2ccc(F)cc2)cc1	none
COCCNC(=O)C[C@@H]1C[C@H]2c3cc(NC(=O)Nc4ccc(OC)cc4)ccc3O[C@H]2[C@@H](CO)O1	DENV2 CPE 114.2 (no result: PDI inh)
CCCC(=O)N1CC2(CN(S(=O)(=O)CC)C2)c2c(n(C)c3cc(OC)ccc23)[C@H]1CO	none (no result: Cneo AK release, Statin myotox sup, PDI inh)
c1ccc(OCCOCCOc2ccccc2)cc1	none (no result: DENV2 CPE)
CN1C(=O)c2cc(NC(=O)C3CCC3)ccc2OC[C@@H]2O[C@H](CC(=O)NCc3ccccc3F)CC[C@@H]21	none (no result: Cneo AK release, Statin myotox sup, PDI inh)
COc1ccc(C2(C)CC(C)(C)Nc3ccccc32)cc1 (stereo not drawn)	DENV2 CPE 26
COc1ccccc1-c1cc(C(F)(F)F)nc(S(=O)(=O)CCCC(=O)N2CCCCC2C)n1 (stereo not drawn)	Statin myotox sup 84 (no result: ERp5 inh, F508del corr, DENV2 CPE)
CCS(=O)(=O)N1CCC2(CC1)CN(C(=O)c1ccc(F)cc1)[C@@H](CO)c1[nH]c3cc(OC)ccc3c12	none (no result: Cneo AK release, Statin myotox sup, PDI inh)
COc1ccc2c3c(n(C)c2c1)[C@H](CO)N(C(=O)C1CCCC1)CC31CN(Cc2cccc(F)c2)C1	none (no result: Cneo AK release, Statin myotox sup, PDI inh)
CCC(=O)Nc1nnc(/C=C/c2ccc(OC)cc2)s1	DENV2 CPE 57.7 (no result: Cneo AK release, Statin myotox sup)
